TRPC6 inhibitor = mouse TRPC6 channel inhibition | Q61143 | HEK293-TRPC6, membrane potential dye, ACh-evoked depolarization; stronger effect = lower value | B-score at 10 µM | 1.1% of 310,000 active | AID 2553;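 active = B-score under library mean minus 3 SD, initial fluorescence not abnormally high, positive integrated signal ratio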;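 also: B-score derived from integrated fluorescence ratio over the kinetic read; more negative B-score means stronger inhibition of depolarization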
TRPC4 inh = inhibitors of mouse TRPC4 channel | HEK293 TRPC4beta/mu-opioid, DAMGO-evoked Fluo4 calcium flux; stronger effect = lower value | 0.39% of 300,000 active | AID 2247 | B-score at 10 µM;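 active = B-score over 3 SD under the library average, no early fluorescence shift, positive overall ratio signal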
Target sequence (Q9QUQ5 whole entry, looked up): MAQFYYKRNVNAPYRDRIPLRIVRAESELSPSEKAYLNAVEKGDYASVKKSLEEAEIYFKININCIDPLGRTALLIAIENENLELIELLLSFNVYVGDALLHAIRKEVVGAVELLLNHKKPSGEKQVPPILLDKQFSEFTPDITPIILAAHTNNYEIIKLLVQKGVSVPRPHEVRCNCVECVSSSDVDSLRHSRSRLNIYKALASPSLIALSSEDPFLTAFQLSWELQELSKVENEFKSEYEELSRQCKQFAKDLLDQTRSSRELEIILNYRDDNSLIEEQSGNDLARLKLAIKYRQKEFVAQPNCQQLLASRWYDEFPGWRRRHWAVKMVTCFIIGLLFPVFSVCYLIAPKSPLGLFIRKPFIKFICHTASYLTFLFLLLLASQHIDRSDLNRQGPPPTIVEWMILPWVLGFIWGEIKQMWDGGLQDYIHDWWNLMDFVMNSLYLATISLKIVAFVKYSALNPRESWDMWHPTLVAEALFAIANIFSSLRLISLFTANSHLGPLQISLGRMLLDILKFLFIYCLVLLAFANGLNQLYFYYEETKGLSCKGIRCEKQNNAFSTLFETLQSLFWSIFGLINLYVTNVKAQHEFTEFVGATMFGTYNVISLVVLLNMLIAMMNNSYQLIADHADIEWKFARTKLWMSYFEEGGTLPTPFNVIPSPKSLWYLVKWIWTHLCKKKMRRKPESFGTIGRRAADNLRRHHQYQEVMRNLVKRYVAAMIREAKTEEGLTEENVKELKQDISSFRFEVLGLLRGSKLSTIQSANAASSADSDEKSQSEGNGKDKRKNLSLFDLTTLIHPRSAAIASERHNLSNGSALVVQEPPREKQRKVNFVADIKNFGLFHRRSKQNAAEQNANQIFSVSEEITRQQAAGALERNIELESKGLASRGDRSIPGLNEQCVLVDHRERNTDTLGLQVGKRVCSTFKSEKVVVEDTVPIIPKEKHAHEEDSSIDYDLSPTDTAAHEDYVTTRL
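material = TRPC4beta/mu-opioid receptor HEK293 cell line | probe or stimulus = sequential submaximal and maximal DAMGO stimulation | compound dosing = one concentration per compound | measured by = Fluo4 Ca2+ flux fluorescence | evaluation = integrated fluorescence ratio relative to baseline, converted to per-well B score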
TRPC4 PAM = allosterically enhances the mouse TRPC4 cation channel; HEK293 TRPC4beta/mu-opioid, DAMGO EC20, Fluo-4 Ca2+ flux; stronger effect = higher value; B-score at 10 µM; 0.42% of 310,000 active; AID 2227;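 active = B-score of calcium response area above 5 SD of library B-scores, with initial fluorescence ratio within 5 SD of library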;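 also: B-score of integrated fluorescence ratio over time as area under calcium response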
TRPC4 act = TRPC4 (mouse) channel activation; HEK293 TRPC4beta/mu-opioid, Fluo4 calcium fluorescence; stronger effect = higher value; Q9QUQ5; 0.49% of 310,000 active; B-score at 10 µM; AID 2237;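 active = B-score above 5 SD of library B-scores, and initial fluorescence ratio not above library mean plus 5 SD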;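 also: positive B-score marks a calcium rise read as TRPC4 activation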
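Assay system: HEK293 stable line with TRPC4beta plus mu-opioid receptor; schedule: 45 min room-temperature Fluo4 loading, 110 s read; technique: kinetic Fluo4 calcium fluorescence; evaluation: integrated baseline-normalised fluorescence ratio, converted to per-well B score; controls: buffer (low) and maximal DAMGO (high)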
TRPC6 act = activates the mouse TRPC6 cation channel; Q61143; HEK293-TRPC6 membrane potential dye fluorescence; stronger effect = higher value; B-score at 10 µM; 0.13% of 310,000 active;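 active = B-score of the integrated fluorescence ratio above library mean plus 3 SD, and starting fluorescence ratio within library mean plus 5 SD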;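 also: higher score means more depolarization so channel activation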
TRPC4 sel inh 2 = second selectivity test of TRPC6 inhibitors: effect on mouse TRPC4. shares compounds with TRPC6 inhibitor. HEK293 TRPC4/MOR, membrane potential dye fluorescence; channel activated by saturating DAMGO dose. inhibition, % at 10 µM. 42% of 920 active;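 active = compounds whose fluorescence signal differed from control wells by over 3 SD, either direction, in both duplicate plates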
TRPC4 spec = mouse TRPC4 off-target activity of TRPC6 inhibitors; shares compounds with TRPC6 inhibitor; HEK293 TRPC4/mu-opioid, membrane potential fluorescence; activity change, negative = inhibition, % at 10 µM; 61% of 920 active; AID 2777;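 active = rise or fall in signal beyond 3 SD of buffer-only wells in both replicate plates, either sign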;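 also: integrated kinetic ratio of fluorescence range over baseline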
HEK293 MPD ctr 2-1 = second check of TRPC6 inhibitor effects in parental HEK293 cells; shares compounds with TRPC6 inhibitor; signal change vs control, % at 10 µM; 31% of 920 active; parental HEK293 membrane potential dye fluorescence; maximal acetylcholine challenge after compound addition;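 active = membrane potential signal moving either way by over 3 SD of the maximum-effect control, in both duplicate plates, meaning non-specific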
HEK293 MPD ctr-1 = parental HEK293 nonspecific activity of TRPC6 inhibitors. shares compounds with TRPC6 inhibitor. parental HEK293 membrane potential dye fluorescence. membrane potential signal change, % at 10 µM. 60% of 920 active. AID 2780;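 active = membrane potential signal shifting up or down by more than 3 SD of buffer-only wells, on both duplicate plates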
HEK293 MPD ctr-2 = counter-screen for TRPC6 modulators: effect in parental HEK293 cells | membrane potential signal change, % at 10 µM | 51% of 2,400 active | AID 488924 | shares compounds with TRPC6 inhibitor | membrane potential dye fluorescence;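 active = membrane potential signal moves up or down beyond 5 SD from buffer-only wells, on both duplicate plates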
HEK293 MPD ctr 2-2 = parental HEK293 nonspecific activity of TRPC6 modulators, second screen; shares compounds with TRPC6 inhibitor; membrane potential dye fluorescence; after compound, maximal acetylcholine stimulation; inhibition, % at 10 µM; 14% of 2,400 active; AID 488926;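 active = membrane potential signal drops by more than 5 SD from the mean control signal, in both duplicate plates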;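 also: plate controls were acetylcholine ECmax control wells for no effect and buffer only wells for full effect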
TRPC4 ctr mod = selectivity of TRPC6 modulators against mouse TRPC4 | shares compounds with TRPC6 inhibitor | HEK293 TRPC4/mu-opioid, membrane potential fluorescence | percent change from control (negative = decrease, positive = increase), % at 10 µM | 69% of 2,400 active;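 active = membrane potential signal moved up or down beyond 5 SD of buffer control wells, in both duplicate plates, actives on both sides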;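 also: plate controls were assay buffer wells for no effect and DAMGO maximal-effect wells for full effect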
TRPC4/MOR inh 2 = mouse TRPC4 off-target activity of TRPC6 modulators, second screen; AID 488928; HEK293 TRPC4/mu-opioid, membrane potential dye fluorescence; stimulated with maximal-effect DAMGO; shares compounds with TRPC6 inhibitor; 55% of 2,400 active; inhibition, % at 10 µM;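 active = drop in membrane potential signal beyond 5 SD of the control wells in both duplicate plates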;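 also: TRPC4 counter screen for TRPC6 hits run under conditions tuned for TRPC6 not TRPC4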
TRPC6 block conf = mouse TRPC6 inhibitor confirmation; shares compounds with TRPC6 inhibitor; HEK293-TRPC6, membrane potential dye, ACh-evoked depolarization; inhibition, % at 10 µM; 43% of 3,300 active; AID 488960;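 active = fluorescence ratio falls more than 5 SD below the full-stimulation control mean, in both duplicate runs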;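 also: integrated fluorescence ratio of peak minus minimum over baseline after agonist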
TRPC6 act conf = mouse TRPC6 activator confirmation; shares compounds with TRPC6 inhibitor; HEK293-TRPC6 membrane potential dye fluorescence, FDSS; activation, % at 10 µM; 11% of 2,800 active; AID 488961;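 active = ratio signal rise beyond 5 SD above unstimulated control wells' mean, seen in both duplicate runs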;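 also: plate controls were buffer EC0 wells for no effect and acetylcholine ECmax response for full effect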
Active calls of the source: *; i = inactive; . = no result given. Sampled rows, rich in hits. Any-hit rate of the full collection: about 2.3%.

SMILES	TRPC6 inhibitor	TRPC4 inh	TRPC4 PAM	TRPC4 act	TRPC6 act	TRPC6 block conf	TRPC6 act conf	others
Cc1c(NC(=O)C(C)OC(=O)c2ccc(NC(=O)CC#N)cc2)c(=O)n(-c2ccccc2)n1C (stereo not given)	i	i	i	i	i	.	.
Cc1ccc(S(=O)(=O)NNC(=O)C2CCN(Cc3ccccc3)CC2)cc1	-14.6*	i	i	i	i	83.5%*	i	TRPC4 sel inh 2=i;TRPC4 spec=i;HEK293 MPD ctr 2-1=-14.5%*;HEK293 MPD ctr-1=0.1%*
CCN(CC)CCOC(=O)C1(c2ccc(OC)c(OC)c2)CCCC1	i	i	i	i	i	.	.
N=c1sccn1CC(=O)Nc1ccccc1Oc1ccccc1	-5.07*	-6*	i	i	i	i	i	HEK293 MPD ctr-2=i;HEK293 MPD ctr 2-2=i;TRPC4 ctr mod=i;TRPC4/MOR inh 2=75.5%*
Cc1cc(NCCCN2CCOCC2)n2nc(C)c(-c3ccccc3)c2n1	-6.06*	i	i	i	i	i	i	HEK293 MPD ctr-2=-171.0%*;HEK293 MPD ctr 2-2=i;TRPC4 ctr mod=-31.0%*;TRPC4/MOR inh 2=38.0%*
CCCC(=O)c1cc2c(cc1NC(=O)c1ccccc1F)OCCO2	i	i	i	i	i	.	.
CCOC(=O)c1c(NC(=O)/C=C/C(=O)O)sc(C)c1-c1ccc(C(C)(C)C)cc1	i	-10*	i	i	14*	i	29.5%*	HEK293 MPD ctr-2=i;HEK293 MPD ctr 2-2=i;TRPC4 ctr mod=18.5%*;TRPC4/MOR inh 2=50.0%*
CN(C)c1cc[n+](CC(=O)N2c3ccccc3Sc3ccccc32)cc1	-5.03*	i	i	i	i	44.5%*	i	HEK293 MPD ctr-2=i;HEK293 MPD ctr 2-2=i;TRPC4 ctr mod=-12.0%*;TRPC4/MOR inh 2=i
CC(Sc1nnnn1-c1ccc(Cl)cc1)C(=O)NCC(=O)Nc1ccc(F)c(F)c1F (stereo not given)	i	i	i	i	i	.	.
Cc1[nH]n(-c2ccc([N+](=O)[O-])cc2)c(=O)c1/C=N/N1CCOCC1	i	i	i	i	i	.	.
COc1ccc(CCC(C)NC2CCCCCCC2)cc1 (stereo not given)	-5.71*	i	i	i	i	56.0%*	.	HEK293 MPD ctr-2=289.0%*;HEK293 MPD ctr 2-2=i;TRPC4 ctr mod=64.5%*;TRPC4/MOR inh 2=76.0%*
Cc1ccc(S(=O)(=O)N2CCN(C(=O)c3cccc(-n4cccc4)c3)CC2)cc1	-13.4*	i	i	i	13.7*	i	i	HEK293 MPD ctr-2=i;HEK293 MPD ctr 2-2=i;TRPC4 ctr mod=i;TRPC4/MOR inh 2=i
O=C(NNC(=S)NC(=O)c1ccc(Br)cc1)c1cccc([N+](=O)[O-])c1	i	i	i	i	i	.	.
Cn1cc(/C=C(\NC(=O)c2ccccc2)C(=O)N2CCOCC2)c2ccccc21	i	i	i	i	i	.	.
O=C(C1CC1)N1CCCC(c2ccc(Cl)cc2)=N1	-6.95*	i	i	i	i	i	.	TRPC4 sel inh 2=i;TRPC4 spec=9.6%*;HEK293 MPD ctr 2-1=i;HEK293 MPD ctr-1=5.5%*
COc1ccc(OCc2cc(C(=O)NC(C)Cc3cnccn3)no2)c(Cl)c1 (stereo not given)	i	i	i	i	i	.	.
COc1cc(Cl)ccc1OCc1cc(C(=O)N(C)Cc2cccc3cnccc23)no1	i	i	i	i	i	.	.
CC1(c2ccc(OC(F)F)cc2)NC(=O)N(CC(=O)Nc2ccc(F)cc2)C1=O (stereo not given)	i	i	i	i	i	.	.
CCN(CC)CCn1c(C)nc2ccccc21	i	i	i	i	i	.	.
CN1CCN(C2=C(NS(=O)(=O)c3cccs3)C(=O)c3ccccc3C2=O)CC1	i	i	i	i	i	.	.
CC12CC3CC(C)(C1)CC(Nc1nc(N4CCOCC4)nc4ccccc14)(C3)C2	i	i	i	i	i	.	.
COc1ccc(OC)c(S(=O)(=O)N2CCC(NC(=O)c3ccccc3)CC2)c1	i	i	i	i	i	.	.
O=C(NNc1ccc(Cl)nn1)c1ccc(Cl)cc1	i	i	i	i	i	.	.
COC(=O)c1[nH]c2ccccc2c1NC(=O)CN1CC(C)OC(C)C1 (stereo not given)	i	i	i	i	i	.	.
COc1ccccc1Nc1nc(NCCCN(C)C)nc(N)c1[N+](=O)[O-]	-6.41*	i	i	i	i	42.0%*	i	HEK293 MPD ctr-2=i;HEK293 MPD ctr 2-2=i;TRPC4 ctr mod=i;TRPC4/MOR inh 2=49.0%*
CCN(CC)P(=O)(c1ccccc1)c1c(C)nc2ccccn12 (stereo not given)	i	i	i	i	i	.	.
O=C(CN1CCCC1)Nc1ccc(-c2nc3cc(NC(=O)CN4CCCC4)ccc3o2)cc1	i	i	i	i	11.8*	i	76.0%*	HEK293 MPD ctr-2=218.5%*;HEK293 MPD ctr 2-2=i;TRPC4 ctr mod=27.5%*;TRPC4/MOR inh 2=i
O=C(NC1CCN(Cc2ccccc2)CC1)C1COc2ccccc2O1 (stereo not given)	-5.65*	i	i	i	i	71.5%*	.	HEK293 MPD ctr-2=104.5%*;HEK293 MPD ctr 2-2=86.0%*;TRPC4 ctr mod=11.5%*;TRPC4/MOR inh 2=29.0%*
O=C(CCc1ccccc1)NC1CCCc2ccccc21 (stereo not given)	-7.45*	i	i	i	i	i	i	TRPC4 sel inh 2=i;TRPC4 spec=6.5%*;HEK293 MPD ctr 2-1=i;HEK293 MPD ctr-1=5.4%*
CC(C)C(O)(C#CCN1CCCCC1)c1ccccc1 (stereo not given)	-6.64*	i	i	i	i	70.9%*	.	TRPC4 sel inh 2=i;TRPC4 spec=4.9%*;HEK293 MPD ctr 2-1=-61.0%*;HEK293 MPD ctr-1=7.8%*

High-throughput results: PubChem BioAssay, Johns Hopkins Ion Channel Center
